Experimental data: ChEMBL document CHEMBL5058577, “EUbOPEN Chemogenomics Library 2 (Multiplex)” (2022)

System: U2OS
Assay: Multiplex assay against U2OS
Assay type: toxicity, cell-based
Conditions: human
How it was run: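 Imaging took place on a CQ1 microscope at 37°C and 5% CO2 once compound had been added to live cells stained at seeding with Hoechst33342, BioTracker Green Microtubule Cytoskeleton Dye, MitoTracker Red and Annexin V Alexa Fluor 680. CellPathfinder machine-learning gating classed cells as Hoechst high-intensity objects or normal cells, classed normal cells as having healthy, pyknosed or fragmented nuclei, and classed pyknosed cells as mitotic or apoptotic. Tubulin, mitochondrial-mass and membrane-permeability phenotypes are per cents of the healthy-nucleus cells.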

[1] = 12 h, 1 µM, compound concentration 1 uM, replicate 1
[2] = 12 h, 1 µM, compound concentration 1 uM, replicate 2
[3] = 12 h, 10 µM, compound concentration 10 uM, replicate 1
[4] = 12 h, 10 µM, compound concentration 10 uM, replicate 2
[5] = 24 h, 1 µM, compound concentration 1 uM, replicate 1
[6] = 24 h, 1 µM, compound concentration 1 uM, replicate 2
[7] = 24 h, 10 µM, compound concentration 10 uM, replicate 1
[8] = 24 h, 10 µM, compound concentration 10 uM, replicate 2
[9] = 48 h, 1 µM, compound concentration 1 uM, replicate 1
[10] = 48 h, 1 µM, compound concentration 1 uM, replicate 2
[11] = 48 h, 10 µM, compound concentration 10 uM, replicate 1
[12] = 48 h, 10 µM, compound concentration 10 uM, replicate 2

Cl.NCCc1ccc(O)c(O)c1 [DOPAMINE HYDROCHLORIDE]
Population Apoptotic (%) [1]: 100% | Population Fragmented Nuclei (%) [1]: 23% | Population Healthy Nuclei (%) [1]: 67% | Population Hoechst High Intensity Objects (%) [1]: 3% | Population Membrane Permeable-Phenotype (%) [1]: 5% | Population Mitochondria Different-Phenotype (%) [1]: 1% | Population Mitotic Cells (%) [1]: 0% | Population Normal (%) [1]: 96% | Population Pyknosed Nuclei (%) [1]: 9% | Population Tubulin-Different-Phenotype (%) [1]: 2% | Total Cell Count [1]: 237 | Population Apoptotic (%) [2]: 83% | Population Fragmented Nuclei (%) [2]: 15% | Population Healthy Nuclei (%) [2]: 72% | Population Hoechst High Intensity Objects (%) [2]: 1% | Population Membrane Permeable-Phenotype (%) [2]: 8% | Population Mitochondria Different-Phenotype (%) [2]: 2% | Population Mitotic Cells (%) [2]: 16% | Population Normal (%) [2]: 98% | Population Pyknosed Nuclei (%) [2]: 11% | Population Tubulin-Different-Phenotype (%) [2]: 5% | Total Cell Count [2]: 104 | Population Apoptotic (%) [3]: 80% | Population Fragmented Nuclei (%) [3]: 21% | Population Healthy Nuclei (%) [3]: 65% | Population Hoechst High Intensity Objects (%) [3]: 3% | Population Membrane Permeable-Phenotype (%) [3]: 2% | Population Mitochondria Different-Phenotype (%) [3]: 1% | Population Mitotic Cells (%) [3]: 20% | Population Normal (%) [3]: 96% | Population Pyknosed Nuclei (%) [3]: 12% | Population Tubulin-Different-Phenotype (%) [3]: 1% | Total Cell Count [3]: 204 | Population Apoptotic (%) [4]: 75% | Population Fragmented Nuclei (%) [4]: 18% | Population Healthy Nuclei (%) [4]: 76% | Population Hoechst High Intensity Objects (%) [4]: 0% | Population Membrane Permeable-Phenotype (%) [4]: 4% | Population Mitotic Cells (%) [4]: 25% | Population Normal (%) [4]: 100% | Population Pyknosed Nuclei (%) [4]: 4% | Total Cell Count [4]: 95 | Population Apoptotic (%) [5]: 90% | Population Fragmented Nuclei (%) [5]: 18% | Population Healthy Nuclei (%) [5]: 69% | Population Hoechst High Intensity Objects (%) [5]: 4% | Population Membrane Permeable-Phenotype (%) [5]: 7% | Population Mitochondria Different-Phenotype (%) [5]: 2% | Population Mitotic Cells (%) [5]: 10% | Population Normal (%) [5]: 95% | Population Pyknosed Nuclei (%) [5]: 11% | Population Tubulin-Different-Phenotype (%) [5]: 5% | Total Cell Count [5]: 263 | Population Apoptotic (%) [6]: 80% | Population Fragmented Nuclei (%) [6]: 14% | Population Healthy Nuclei (%) [6]: 77% | Population Hoechst High Intensity Objects (%) [6]: 1% | Population Membrane Permeable-Phenotype (%) [6]: 4% | Population Mitochondria Different-Phenotype (%) [6]: 1% | Population Mitotic Cells (%) [6]: 20% | Population Normal (%) [6]: 98% | Population Pyknosed Nuclei (%) [6]: 7% | Population Tubulin-Different-Phenotype (%) [6]: 2% | Total Cell Count [6]: 132 | Population Apoptotic (%) [7]: 92% | Population Fragmented Nuclei (%) [7]: 18% | Population Healthy Nuclei (%) [7]: 70% | Population Hoechst High Intensity Objects (%) [7]: 2% | Population Membrane Permeable-Phenotype (%) [7]: 4% | Population Mitochondria Different-Phenotype (%) [7]: 0% | Population Mitotic Cells (%) [7]: 8% | Population Normal (%) [7]: 97% | Population Pyknosed Nuclei (%) [7]: 10% | Population Tubulin-Different-Phenotype (%) [7]: 1% | Total Cell Count [7]: 245 | Population Apoptotic (%) [8]: 87% | Population Fragmented Nuclei (%) [8]: 15% | Population Healthy Nuclei (%) [8]: 77% | Population Hoechst High Intensity Objects (%) [8]: 0% | Population Membrane Permeable-Phenotype (%) [8]: 1% | Population Mitotic Cells (%) [8]: 12% | Population Normal (%) [8]: 99% | Population Pyknosed Nuclei (%) [8]: 7% | Total Cell Count [8]: 111 | Population Apoptotic (%) [9]: 90% | Population Fragmented Nuclei (%) [9]: 17% | Population Healthy Nuclei (%) [9]: 70% | Population Hoechst High Intensity Objects (%) [9]: 2% | Population Membrane Permeable-Phenotype (%) [9]: 5% | Population Mitochondria Different-Phenotype (%) [9]: 3% | Population Mitotic Cells (%) [9]: 9% | Population Normal (%) [9]: 97% | Population Pyknosed Nuclei (%) [9]: 11% | Population Tubulin-Different-Phenotype (%) [9]: 4% | Total Cell Count [9]: 363 | Population Apoptotic (%) [10]: 89% | Population Fragmented Nuclei (%) [10]: 14% | Population Healthy Nuclei (%) [10]: 73% | Population Membrane Permeable-Phenotype (%) [10]: 7% | Population Mitochondria Different-Phenotype (%) [10]: 4% | Population Mitotic Cells (%) [10]: 10% | Population Tubulin-Different-Phenotype (%) [10]: 3% | Total Cell Count [10]: 172 | Population Apoptotic (%) [11]: 85% | Population Fragmented Nuclei (%) [11]: 18% | Population Healthy Nuclei (%) [11]: 66% | Population Hoechst High Intensity Objects (%) [11]: 2% | Population Membrane Permeable-Phenotype (%) [11]: 7% | Population Mitochondria Different-Phenotype (%) [11]: 3% | Population Mitotic Cells (%) [11]: 14% | Population Normal (%) [11]: 97% | Population Pyknosed Nuclei (%) [11]: 14% | Population Tubulin-Different-Phenotype (%) [11]: 5% | Total Cell Count [11]: 338 | Population Apoptotic (%) [12]: 100% | Population Fragmented Nuclei (%) [12]: 14% | Population Healthy Nuclei (%) [12]: 76% | Population Hoechst High Intensity Objects (%) [12]: 1% | Population Membrane Permeable-Phenotype (%) [12]: 2% | Population Mitochondria Different-Phenotype (%) [12]: 2% | Population Mitotic Cells (%) [12]: 0% | Population Normal (%) [12]: 98% | Population Pyknosed Nuclei (%) [12]: 8% | Population Tubulin-Different-Phenotype (%) [12]: 2% | Total Cell Count [12]: 179
